# Results from ChEMBL document CHEMBL3616416, “Imidazolidine-4-one derivatives in the search for novel chemosensitizers of Staphylococcus aureus MRSA: synthesis, biological evaluation and molecular modeling studies” (Eur J Med Chem, 2015).
# The source made the active and inactive calls. The rule behind the calls is not given here.
# Key:
# [1] = test system: Staphylococcus aureus; experiment: Antimicrobial activity against methicillin-resistant Staphylococcus aureus HEMSA incubated for 20 hrs by serial dilution broth microplate method; format: functional
# Summary of the method: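 Broth microdilution MIC per CLSI in Mueller-Hinton broth against clinical isolate MRSA HEMSA 5. Bacterial suspension adjusted to OD 0.5, diluted 1:100 and added to serial two-fold dilutions of test agent. Ampicillin/sulbactam used at 2:1 ratio. Growth read after 20 h at 37 °C.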
# [2] = test system: Staphylococcus aureus; experiment: Antimicrobial activity against Staphylococcus aureus ATCC 25923 incubated for 20 hrs by serial dilution broth microplate method; format: functional; settings: ATCC 25923, 20 h
# Summary of the method: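 Broth dilution per CLSI in Mueller-Hinton broth, serial two-fold dilutions; compounds alone against reference strain, inoculum from suspension at OD 0.5 diluted 1:100; read after 20 h at 37 °C. MIC taken as lowest concentration inhibiting growth.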
# [3] = target: T1, Methicillin resistance mecR1 protein (Staphylococcus aureus) (UniProt P0A0B1); experiment: Inhibition of MecR1 in methicillin-resistant Staphylococcus aureus HEMSA assessed as reduction in oxacillin A MIC at 0.5 mM incubated for 20 hrs by serial dilution broth microplate method
# T1 sequence (whole entry): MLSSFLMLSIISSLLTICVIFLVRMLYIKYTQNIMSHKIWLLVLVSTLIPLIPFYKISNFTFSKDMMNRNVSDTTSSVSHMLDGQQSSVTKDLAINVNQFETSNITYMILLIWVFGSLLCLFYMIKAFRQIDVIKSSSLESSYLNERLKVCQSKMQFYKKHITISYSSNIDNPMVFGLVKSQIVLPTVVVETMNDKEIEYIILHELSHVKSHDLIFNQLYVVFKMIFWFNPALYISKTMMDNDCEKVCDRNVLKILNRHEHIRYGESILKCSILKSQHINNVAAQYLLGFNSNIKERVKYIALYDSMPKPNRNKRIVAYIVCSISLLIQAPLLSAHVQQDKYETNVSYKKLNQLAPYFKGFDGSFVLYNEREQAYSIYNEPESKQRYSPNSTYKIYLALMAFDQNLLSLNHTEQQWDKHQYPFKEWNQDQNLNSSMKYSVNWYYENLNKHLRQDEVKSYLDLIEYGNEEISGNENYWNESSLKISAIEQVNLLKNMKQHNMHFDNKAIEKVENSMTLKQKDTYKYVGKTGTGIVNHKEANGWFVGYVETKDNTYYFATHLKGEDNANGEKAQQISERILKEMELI
# Summary of the method: (§1)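 Chemosensitization in MRSA HEMSA 5 measured by CLSI broth microdilution in Mueller-Hinton broth. Serial two-fold dilutions of antibiotic (oxacillin, cloxacillin, ampicillin/sulbactam 2:1, ciprofloxacin or neomycin) combined with compound at fixed concentration not exceeding ¼ of its own MIC. Inoculum OD 0.5 diluted 1:100. Read after 20 h at 37 °C. Result given as fold reduction of antibiotic MIC.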
# [4] = test system: Staphylococcus aureus; experiment: Potentiation of oxacillin-induced antibacterial activity against Staphylococcus aureus ATCC 25923 assessed as reduction in oxacillin MIC at 0.5 mM incubated for 20 hrs by serial dilution broth microplate method; format: functional, organism-based
# [5] = test system: Staphylococcus aureus; experiment: Resistance index, ratio of MIC for methicillin-resistant Staphylococcus aureus HEMSA to MIC for Staphylococcus aureus ATCC 25923; format: functional
# [6] = target: T1, Methicillin resistance mecR1 protein (Staphylococcus aureus); experiment: Inhibition of MecR1 in methicillin-resistant Staphylococcus aureus HEMSA assessed as reduction in oxacillin A MIC at 0.125 mM incubated for 20 hrs by serial dilution broth microplate method; summary of the method: as §1
# [7] = test system: Staphylococcus aureus; experiment: Potentiation of oxacillin-induced antibacterial activity against Staphylococcus aureus ATCC 25923 assessed as reduction in oxacillin MIC at 0.0625 mM incubated for 20 hrs by serial dilution broth microplate method; format: functional
# [8] = target: T1, Methicillin resistance mecR1 protein (Staphylococcus aureus); experiment: Inhibition of MecR1 in methicillin-resistant Staphylococcus aureus HEMSA assessed as reduction in cloxacillin MIC at 0.125 mM incubated for 20 hrs by serial dilution broth microplate method; summary of the method: as §1
# [9] = target: T1, Methicillin resistance mecR1 protein (Staphylococcus aureus); experiment: Inhibition of MecR1 in methicillin-resistant Staphylococcus aureus HEMSA assessed as reduction in ampicillin and sulbactam MIC at 0.125 mM incubated for 20 hrs by serial dilution broth microplate method; summary of the method: as §1
# [10] = test system: Staphylococcus aureus; experiment: Potentiation of […] antibacterial activity against Staphylococcus aureus ATCC 25923 assessed as reduction in cloxacillin MIC incubated for 20 hrs by serial dilution broth microplate method; format: functional, organism-based
# [11] = test system: Staphylococcus aureus; experiment: Potentiation of […] antibacterial activity against Staphylococcus aureus ATCC 25923 assessed as reduction in ampicillin and sulbactam MIC MIC incubated for 20 hrs by serial dilution broth microplate method; format: functional, organism-based
# [12] = target: T1, Methicillin resistance mecR1 protein (Staphylococcus aureus); experiment: Inhibition of MecR1 in methicillin-resistant Staphylococcus aureus HEMSA assessed as reduction in ciprofloxacin MIC at 0.125 mM incubated for 20 hrs by serial dilution broth microplate method; summary of the method: as §1
# [13] = target: T1, Methicillin resistance mecR1 protein (Staphylococcus aureus); experiment: Inhibition of MecR1 in methicillin-resistant Staphylococcus aureus HEMSA assessed as reduction in neomycin MIC at 0.125 mM incubated for 20 hrs by serial dilution broth microplate method; summary of the method: as §1
# [14] = test system: Staphylococcus aureus; experiment: Potentiation of ciprofloxacin -induced antibacterial activity against Staphylococcus aureus ATCC 25923 assessed as reduction in […] MIC incubated for 20 hrs by serial dilution broth microplate method; format: functional, organism-based
# [15] = test system: Staphylococcus aureus; experiment: Potentiation of neomycin-induced antibacterial activity against Staphylococcus aureus ATCC 25923 assessed as reduction in […] MIC incubated for 20 hrs by serial dilution broth microplate method; format: functional, organism-based
# [16] = target: T1, Methicillin resistance mecR1 protein (Staphylococcus aureus); experiment: Inhibition of MecR1 in methicillin-resistant Staphylococcus aureus HEMSA assessed as reduction in oxacillin A MIC at 0.25 mM incubated for 20 hrs by serial dilution broth microplate method; summary of the method: as §1
# [17] = target: T1, Methicillin resistance mecR1 protein (Staphylococcus aureus); experiment: Inhibition of MecR1 in methicillin-resistant Staphylococcus aureus HEMSA assessed as reduction in cloxacillin MIC at 0.5 mM incubated for 20 hrs by serial dilution broth microplate method; summary of the method: as §1
# [18] = target: T1, Methicillin resistance mecR1 protein (Staphylococcus aureus); experiment: Inhibition of MecR1 in methicillin-resistant Staphylococcus aureus HEMSA assessed as reduction in ampicillin and sulbactam MIC at 0.5 mM incubated for 20 hrs by serial dilution broth microplate method; summary of the method: as §1
# [19] = target: T1, Methicillin resistance mecR1 protein (Staphylococcus aureus); experiment: Inhibition of MecR1 in methicillin-resistant Staphylococcus aureus HEMSA assessed as reduction in ciprofloxacin MIC at 0.5 mM incubated for 20 hrs by serial dilution broth microplate method; summary of the method: as §1
# [20] = target: T1, Methicillin resistance mecR1 protein (Staphylococcus aureus); experiment: Inhibition of MecR1 in methicillin-resistant Staphylococcus aureus HEMSA assessed as reduction in neomycin MIC at 0.5 mM incubated for 20 hrs by serial dilution broth microplate method; summary of the method: as §1
# [21] = target: T1, Methicillin resistance mecR1 protein (Staphylococcus aureus); experiment: Inhibition of MecR1 in methicillin-resistant Staphylococcus aureus HEMSA assessed as reduction in cloxacillin MIC at 0.25 mM incubated for 20 hrs by serial dilution broth microplate method; summary of the method: as §1
# [22] = target: T1, Methicillin resistance mecR1 protein (Staphylococcus aureus); experiment: Inhibition of MecR1 in methicillin-resistant Staphylococcus aureus HEMSA assessed as reduction in ampicillin and sulbactam MIC at 0.25 mM incubated for 20 hrs by serial dilution broth microplate method; summary of the method: as §1
# [23] = target: T1, Methicillin resistance mecR1 protein (Staphylococcus aureus); experiment: Inhibition of MecR1 in methicillin-resistant Staphylococcus aureus HEMSA assessed as reduction in ciprofloxacin MIC at 0.25 mM incubated for 20 hrs by serial dilution broth microplate method; summary of the method: as §1
# [24] = target: T1, Methicillin resistance mecR1 protein (Staphylococcus aureus); experiment: Inhibition of MecR1 in methicillin-resistant Staphylococcus aureus HEMSA assessed as reduction in neomycin MIC at 0.25 mM incubated for 20 hrs by serial dilution broth microplate method; summary of the method: as §1
# [25] = target: T1, Methicillin resistance mecR1 protein (Staphylococcus aureus); experiment: Inhibition of MecR1 in methicillin-resistant Staphylococcus aureus HEMSA assessed as reduction in oxacillin A MIC at 0.0039 mM incubated for 20 hrs by serial dilution broth microplate method; summary of the method: as §1
# [26] = test system: Staphylococcus aureus; experiment: Potentiation of oxacillin-induced antibacterial activity against Staphylococcus aureus ATCC 25923 assessed as reduction in oxacillin MIC at 0.0005 mM incubated for 20 hrs by serial dilution broth microplate method; format: functional, organism-based
# [27] = target: T1, Methicillin resistance mecR1 protein (Staphylococcus aureus); experiment: Inhibition of MecR1 in methicillin-resistant Staphylococcus aureus HEMSA assessed as reduction in cloxacillin MIC at 0.0039 mM incubated for 20 hrs by serial dilution broth microplate method; summary of the method: as §1
# [28] = target: T1, Methicillin resistance mecR1 protein (Staphylococcus aureus); experiment: Inhibition of MecR1 in methicillin-resistant Staphylococcus aureus HEMSA assessed as reduction in ampicillin and sulbactam MIC at 0.0039 mM incubated for 20 hrs by serial dilution broth microplate method; summary of the method: as §1
# [29] = target: T1, Methicillin resistance mecR1 protein (Staphylococcus aureus); experiment: Inhibition of MecR1 in methicillin-resistant Staphylococcus aureus HEMSA assessed as reduction in ciprofloxacin MIC at 0.0039 mM incubated for 20 hrs by serial dilution broth microplate method; summary of the method: as §1
# [30] = target: T1, Methicillin resistance mecR1 protein (Staphylococcus aureus); experiment: Inhibition of MecR1 in methicillin-resistant Staphylococcus aureus HEMSA assessed as reduction in neomycin MIC at 0.0039 mM incubated for 20 hrs by serial dilution broth microplate method; summary of the method: as §1
Compound,MIC [1] [µM],MIC [2] [µM],Activity [4],Ratio [5],Activity [10],Activity [11],Activity [14],Activity [15],other results
O=C1N/C(=C\c2ccc(Cl)cc2Cl)C(=O)N1CC(O)CN1CCNCC1 (stereo not drawn),> 1000,> 1000,inactive,,,,,,inhibition [3]: inactive
NC[C@@H]1O[C@H](O[C@H]2[C@@H](O)[C@H](O[C@@H]3[C@@H](O)[C@H](N)C[C@H](N)[C@H]3O[C@H]3O[C@H](CN)[C@@H](O)[C@H](O)[C@H]3N)O[C@@H]2CO)[C@H](N)[C@@H](O)[C@@H]1O [FRAMYCETIN],240,1,,240,,,,,
O=C1NC(N2CCNCC2)=N/C1=C\c1ccc2ccccc2c1,500,250,,2,inactive,inactive,inactive,inactive,fold change (FC) [6]: 128; fold change (FC) [7]: 2; fold change (FC) [8]: 256; fold change (FC) [9]: 4; fold change (FC) [12]: 4; inhibition [13]: inactive
O=C1NC(N2CCNCC2)=N/C1=C\c1ccc(Cl)cc1,500,> 1000,inactive,,,,,,inhibition [6]: inactive
Cc1onc(-c2ccccc2Cl)c1C(=O)N[C@@H]1C(=O)N2[C@@H]1SC(C)(C)[C@@H]2C(=O)O [CLOXACILLIN],160,0.42,,,,,,,
CC1(c2cccc3ccccc23)NC(=O)N(CCCCCN)C1=O (stereo not drawn),1000,> 1000,inactive,,,,,,inhibition [16]: inactive
Cc1onc(-c2ccccc2)c1C(=O)N[C@@H]1C(=O)N2[C@@H]1SC(C)(C)[C@@H]2C(=O)O [OXACILLIN],710,0.47,,>1500,,,,,
O=C1NC(N2CCNCC2)=N/C1=C\c1cccs1,> 1000,> 1000,inactive,,inactive,inactive,inactive,inactive,inhibition [3]: inactive; inhibition [17]: inactive; inhibition [18]: inactive; inhibition [19]: inactive; inhibition [20]: inactive
CC1(c2cccc3ccccc23)NC(=O)N(CCCCN)C1=O (stereo not drawn),> 1000,> 1000,inactive,,,,,,inhibition [3]: inactive
O=C1NC(N2CCNCC2)=N/C1=C\c1ccsc1,1000,> 1000,inactive,,inactive,inactive,inactive,inactive,inhibition [16]: inactive; inhibition [21]: inactive; inhibition [22]: inactive; inhibition [23]: inactive; inhibition [24]: inactive
O=C1N/C(=C\c2ccc(Cl)cc2)C(=O)N1CC(O)CN1CCNCC1 (stereo not drawn),1000,> 1000,,,,,,,
O=C1NC(N2CCNCC2)=N/C1=C\c1cc2ccccc2c2ccccc12,15.6,1.9,,8,inactive,inactive,inactive,inactive,inhibition [25]: inactive; Activity [26]: inactive; fold change (FC) [27]: 2; inhibition [28]: inactive; inhibition [29]: inactive; inhibition [30]: inactive
CC1(c2cccc3ccccc23)NC(=O)N(CCCN)C1=O (stereo not drawn),> 1000,> 1000,inactive,,inactive,inactive,inactive,inactive,inhibition [3]: inactive; inhibition [17]: inactive; inhibition [18]: inactive; inhibition [19]: inactive; inhibition [20]: inactive
COc1ccc(/C=C2\NC(=O)N(CC(O)CNCCCN3CCN(C)CC3)C2=O)cc1 (stereo not drawn),> 1000,> 1000,inactive,,inactive,inactive,inactive,inactive,fold change (FC) [3]: 2; fold change (FC) [17]: 8; fold change (FC) [18]: 2; fold change (FC) [19]: 2; inhibition [20]: inactive
O=C(O)c1cn(C2CC2)c2cc(N3CCNCC3)c(F)cc2c1=O [CIPROFLOXACIN],14,0.38,,37,,,,,
